KDM4C inh: KDM4C (human) demethylase inhibition; Q9H3R0; GST-KDM4C 2-372, H3K9me3 peptide, LANCE TR-FRET; hit rate 0.15% among 96,000; inhibition, % at 12.5 µM;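 active = mean replicate inhibition above about 25%, with at least 55% of replicates also reaching it, limit read from the data, passing the limit was not always enough; inconclusive = only one of those two conditions met; inactive = neither condition met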
Target sequence (Q9H3R0 2-372 limits assumed): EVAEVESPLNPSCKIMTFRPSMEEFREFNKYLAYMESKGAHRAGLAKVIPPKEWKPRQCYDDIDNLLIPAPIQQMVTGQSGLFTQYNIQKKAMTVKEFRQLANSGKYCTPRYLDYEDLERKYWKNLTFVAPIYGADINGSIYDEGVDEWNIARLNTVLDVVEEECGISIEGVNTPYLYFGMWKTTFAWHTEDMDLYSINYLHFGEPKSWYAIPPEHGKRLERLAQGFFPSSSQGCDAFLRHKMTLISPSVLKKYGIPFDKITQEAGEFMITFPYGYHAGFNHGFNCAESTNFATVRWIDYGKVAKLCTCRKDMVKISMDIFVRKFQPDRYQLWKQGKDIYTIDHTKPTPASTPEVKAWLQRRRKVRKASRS
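System: N-terminal GST-fused human GASC-1 (KDM4C) fragment, residues 2-372; amount: enzyme final amount 10 nM; incubation: reaction 30 min RT, detection step 1 h RT; medium: HEPES buffer, pH 7.5, plus ascorbate; technique: LANCE TR-FRET, Eu antibody, ULight-streptavidin, EDTA, ex 340 nm, em 618/671 nm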
IDH1 mut inh: IDH1 R132H (human) inhibition. inhibition, % at 10 µM. O75874. hit rate 0.18% among 70,000. AID 624101. IDH1 R132H reductase, diaphorase/resazurin fluorescence, 60 min; in the data active = inhibition above about 34%; inconclusive = no clear call, values can overlap the other calls; inactive = below about 11%;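 note: 0% = DMSO and 100% = no enzyme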
T cruzi growth-1: T. cruzi proliferation inhibition. inhibition, % at 8.34 µM. AID 624255. T. cruzi beta-gal in NIH3T3, GalScreen luminescence, 90 h. hit rate 5.9% among 77,000;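 active = mean inhibition above about 93%, with at least 55% of replicates each passing it, limit read from the data, passing the limit was not always enough; inconclusive = only one of those two conditions holds; inactive = neither condition holds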
T cruzi growth-2: Trypanosoma cruzi proliferation inhibition | shares compounds with T cruzi growth-1 | T. cruzi beta-gal in NIH3T3, GalScreen luminescence, 90 h | inhibition, % at 8.35 µM | hit rate 72% among 5,600 | AID 651739;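 active = mean replicate inhibition above about 95% and at least 55% of replicates individually reaching it, limit read from the data; inconclusive = only one of the two criteria is met; inactive = neither criterion is met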
T cruzi growth-3: blocks T. cruzi growth in NIH3T3 host cells; shares compounds with T cruzi growth-1; T. cruzi beta-gal in NIH3T3, GalScreen luminescence, 90 h; inhibition, % at 2.09 µM; hit rate 21% among 5,600; AID 651740;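 active = mean inhibition above about 95%, with at least 55% of replicates also reaching it, limit read from the data; inconclusive = meets just one of the two conditions; inactive = meets neither condition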;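 note: plate controls were neutral control median for no effect and positive control median for full effect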
3T3 cytotox: cytotoxicity in mouse NIH/3T3 fibroblasts; shares compounds with T cruzi growth-1; hit rate 14% among 5,600; NIH/3T3 viability, CellTiter-Glo ATP luminescence, 90 h; cytotoxicity (signal decrease), % at 8.35 µM;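 active = mean signal decrease across replicates above about 35% based on untreated-well scatter, with enough replicates individually passing, limit read from the data; inconclusive = no rule stated though some were filed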;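 note: 0% = median of neutral control wells and 100% = median of positive control wells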
3T3 cytotox 2: cytotoxicity in mouse NIH/3T3 fibroblasts; shares compounds with T cruzi growth-1; NIH/3T3 viability, CellTiter-Glo ATP luminescence, 90 h; inhibition, % at 24.9 µM; hit rate 56% among 5,600; AID 651744;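 active = mean loss of cell viability signal at or above a set limit, and enough replicates individually reaching it; inconclusive = meets only the mean limit or only the replicate share; inactive = meets neither condition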;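 note: 0% = median of neutral control wells and 100% = median of positive control wells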
* hit, by the source's call; ? = inconclusive; nt = no result shown; + = active, no number. Many of the other results were omitted from the sample, so hits are more common in it than they were.

SMILES | KDM4C inh | IDH1 mut inh | T cruzi growth-1 | T cruzi growth-2 | T cruzi growth-3 | 3T3 cytotox | 3T3 cytotox 2
CN(C)C(=O)c1ccc(-c2ccc3c(c2)[C@@H]2[C@@H](CCN2C(=O)C2CCOCC2)[C@H](CO)N3C)cc1 | 2 | nt | 97* | 106* | 40 | -5 | 11
CC(=O)N1[C@@H]2Cn3c(ccc(/C=C/c4ccccc4)c3=O)[C@H]1[C@@H](C(=O)N(C)C)[C@@H]2CO | -1 | nt | + | 68 | -8 | 0 | -3
C[C@@H]1CN([C@H](C)CO)C(=O)c2cccc(NC(=O)C3CCCCC3)c2O[C@@H]1CN(C)S(=O)(=O)c1cccs1 | 2 | 2 | 14 | nt | nt | nt | nt
CN(C)C(=O)[C@@H]1[C@@H](CO)[C@@H]2Cn3c(ccc(-c4cncnc4)c3=O)[C@H]1N2C(=O)NC1CCCC1 | 1 | nt | -119 | nt | nt | nt | nt
N#Cc1cccc(-c2ccc3c(c2)[C@H]2[C@H](CCN2Cc2cncnc2)[C@H](CO)N3)c1 | 0 | nt | 53 | nt | nt | nt | nt
C[C@H]1CCCCO[C@@H](CN(C)S(=O)(=O)c2cccs2)[C@@H](C)CN([C@@H](C)CO)C(=O)c2cc(NC(=O)Nc3ccc4c(c3)OCO4)ccc2O1 | 1 | nt | 111* | 111* | 48 | 14 | 10
COc1ccccc1C#Cc1cnc2c(c1)C(=O)N([C@@H](C)CO)C[C@@H](C)[C@H](CN(C)C(=O)CC1CC1)O2 | -2 | -3 | 108* | 112* | 111* | 13 | 45*
C[C@@H]1CCCCO[C@H](CN(C)Cc2ccc3c(c2)OCO3)[C@H](C)CN([C@@H](C)CO)C(=O)c2cc(NC(=O)Nc3ccccc3)ccc2O1 | 0 | 2 | 16 | nt | nt | nt | nt
COc1ccc(-c2ccc3c(c2)O[C@H](CN(C)Cc2cccnc2)[C@@H](C)CN([C@@H](C)CO)S3(=O)=O)cc1 | 0 | 0 | nt | nt | nt | nt | nt
C[C@@H]1CCCCO[C@@H](CN(C)CC2CCCCC2)[C@H](C)CN([C@@H](C)CO)C(=O)c2cc(NC(=O)c3ccccc3)ccc2O1 | 0 | -7 | -9 | nt | nt | nt | nt
CCCNC(=O)[C@H]1[C@H](CO)[C@H]2Cn3c(ccc(-c4cccc(F)c4)c3=O)[C@@H]1N2C(C)=O | 0 | nt | 40 | nt | nt | nt | nt
COc1cccc(S(=O)(=O)N(C)C[C@@H]2Oc3cc(C#CCC(C)C)ccc3S(=O)(=O)N([C@@H](C)CO)C[C@@H]2C)c1 | 0 | 0 | ? | ? | 112* | 5 | 9
O=S(=O)(c1ccccc1F)N1CCCCN2[C@H](CO)[C@H](c3ccc(-c4ccncc4)cc3)[C@@H]2C1 | 1 | nt | 44 | nt | nt | nt | nt
COc1cccc(NC(=O)N(C)C[C@@H]2Oc3ncc(C#Cc4ccncc4)cc3C(=O)N([C@@H](C)CO)C[C@H]2C)c1 | 3 | 2 | nt | nt | nt | nt | nt
COc1ccc(-c2ccc3c(c2)[C@@H]2[C@@H](CCN2C(=O)c2ccncc2)[C@@H](CO)N3C)cc1 | 1 | nt | 98* | 101* | 84 | 9 | 15
COc1ccc(-c2cn(CC[C@@H]3CC[C@H](NC(=O)Nc4ccc(F)cc4)[C@@H](CO)O3)nn2)cc1 | 0 | nt | nt | nt | nt | nt | nt
Cc1ccccc1-c1ccc([C@@H]2[C@@H](CO)N3CCCCN(C(=O)Nc4cccc(F)c4)C[C@@H]23)cc1 | -2 | nt | 3 | nt | nt | nt | nt
CC(C)CC#Cc1ccc([C@H]2[C@H](CO)N3CCCCN(C(=O)NC4CCCC4)C[C@@H]23)cc1 | -2 | nt | 113* | 93 | 87 | 43* | 103*
Cc1ccccc1-c1nnc(SCC(=O)Nc2sc3c(c2C#N)CCCC3)n1C | nt | 0 | nt | nt | nt | nt | nt
COc1ccc(S(=O)(=O)N2CCCCN3[C@H](C2)[C@H](c2ccc(C#CC(C)C)cc2)[C@@H]3CO)cc1 | -1 | nt | 118* | 107* | 105* | 1 | 69*
Cc1noc(C)c1S(=O)(=O)Nc1ccc2c(c1)C(=O)N([C@H](C)CO)C[C@H](C)[C@@H](CN(C)Cc1ccc3c(c1)OCO3)OCCCC[C@H](C)O2 | 0 | nt | 69 | nt | nt | nt | nt
Cc1ccc(S(=O)(=O)N2C[C@@H](O)COC[C@@H]3O[C@@H](CC(=O)NCc4ccc(Cl)c(Cl)c4)CC[C@H]32)cc1 | 1 | nt | 92 | nt | nt | nt | nt
COc1ccc(-c2ccc([C@@H]3[C@H](CO)N4CCCCN(S(=O)(=O)c5cccs5)C[C@@H]34)cc2)cc1 | -1 | nt | 91 | nt | nt | nt | nt
COc1cccc(S(=O)(=O)N(C)C[C@H]2Oc3cc(C#CCC(C)C)ccc3S(=O)(=O)N([C@@H](C)CO)C[C@H]2C)c1 | 1 | -3 | ? | 96* | 112* | 18 | 66*
C[C@@H]1CN([C@H](C)CO)C(=O)c2cc(NS(=O)(=O)c3ccc(Cl)cc3)ccc2O[C@H]1CN(C)S(=O)(=O)c1cccs1 | 1 | nt | 44 | nt | nt | nt | nt

From PubChem
